Results reported in ChEMBL document CHEMBL3868629, “Discovery of novel N-phenyl 1,4-dihydropyridines with a dual mode of antimycobacterial activity” (Bioorg Med Chem Lett, 2016).

How the values were obtained:
[1] = target: ATP-dependent translocase ABCB1 (Homo sapiens, UniProt P08183); assay: Inhibition of human ABCB1 expressed in mouse T-lymphoma cells assessed as rhodamine-123 accumulation by measuring fluorescence activity ratio at 1 uM by flow cytometry relative to control; format: cell-based
Sequence of ATP-dependent translocase ABCB1 (P08183 whole entry): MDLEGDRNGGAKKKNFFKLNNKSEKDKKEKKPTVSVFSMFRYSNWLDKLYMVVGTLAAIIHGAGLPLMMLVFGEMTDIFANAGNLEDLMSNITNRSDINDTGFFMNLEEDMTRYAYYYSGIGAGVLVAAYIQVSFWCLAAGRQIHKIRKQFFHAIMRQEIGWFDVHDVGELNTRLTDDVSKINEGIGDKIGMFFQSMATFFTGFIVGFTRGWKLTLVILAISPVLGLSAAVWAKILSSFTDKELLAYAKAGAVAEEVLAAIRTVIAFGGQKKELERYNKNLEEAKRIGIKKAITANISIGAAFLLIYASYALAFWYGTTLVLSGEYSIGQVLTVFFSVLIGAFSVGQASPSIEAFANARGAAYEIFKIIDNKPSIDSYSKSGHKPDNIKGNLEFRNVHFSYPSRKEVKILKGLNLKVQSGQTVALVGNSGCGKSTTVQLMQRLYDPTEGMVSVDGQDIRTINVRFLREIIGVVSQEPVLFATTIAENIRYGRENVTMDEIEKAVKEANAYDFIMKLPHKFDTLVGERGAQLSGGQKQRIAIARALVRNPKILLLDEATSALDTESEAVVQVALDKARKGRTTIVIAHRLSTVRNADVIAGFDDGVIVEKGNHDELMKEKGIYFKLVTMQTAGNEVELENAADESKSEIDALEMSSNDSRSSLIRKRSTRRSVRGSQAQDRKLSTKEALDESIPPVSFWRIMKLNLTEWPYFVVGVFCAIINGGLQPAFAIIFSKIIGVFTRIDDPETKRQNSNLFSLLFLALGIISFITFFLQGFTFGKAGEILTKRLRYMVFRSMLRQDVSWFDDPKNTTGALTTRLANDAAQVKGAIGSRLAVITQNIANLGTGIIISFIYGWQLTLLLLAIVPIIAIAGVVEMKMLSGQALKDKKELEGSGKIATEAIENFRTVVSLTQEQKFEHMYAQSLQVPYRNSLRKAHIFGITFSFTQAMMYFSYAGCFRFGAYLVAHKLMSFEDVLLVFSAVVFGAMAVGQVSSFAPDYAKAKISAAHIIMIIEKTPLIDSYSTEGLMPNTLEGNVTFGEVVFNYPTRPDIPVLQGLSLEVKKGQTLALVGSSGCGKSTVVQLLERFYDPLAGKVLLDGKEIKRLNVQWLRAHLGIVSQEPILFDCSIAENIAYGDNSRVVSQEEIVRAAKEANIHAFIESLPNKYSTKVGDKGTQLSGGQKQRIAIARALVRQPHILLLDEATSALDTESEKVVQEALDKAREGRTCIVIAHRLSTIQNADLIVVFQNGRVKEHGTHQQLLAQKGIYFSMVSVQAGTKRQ

[2] = system: Mycobacterium tuberculosis; assay: Antitubercular activity against Mycobacterium tuberculosis H37Rv expressing GFP assessed as growth inhibition at 1 ug/ml measured after 7 days by fluorescence analysis relative to control; format: functional; settings: 168 h, read-out: GI
Outline: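 GFP-expressing H37Rv cultured in 7H9 with 10% OADC, 0.05% Tween 80 and 0.2% glycerol, sealed under an air-permeable membrane. Growth was read as fluorescence (excitation 485 nm, emission 528 nm) after seven days, in triplicate. Fluorescence tracks bacterial growth.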

[3] = target: T1, Multidrug efflux ATP-binding/permease protein Rv0194 (Mycobacterium tuberculosis (strain ATCC 25618 / H37Rv)) (UniProt O53645); assay: Inhibition of GFP-fused Mycobacterium tuberculosis H37Rv Rv0194 assessed as potentiation of ciprofloxacin-mediated antitubercular activity by measuring fold increase in ciprofloxacin growth inhibition at 0.3 ug/ml
T1 sequence (whole entry): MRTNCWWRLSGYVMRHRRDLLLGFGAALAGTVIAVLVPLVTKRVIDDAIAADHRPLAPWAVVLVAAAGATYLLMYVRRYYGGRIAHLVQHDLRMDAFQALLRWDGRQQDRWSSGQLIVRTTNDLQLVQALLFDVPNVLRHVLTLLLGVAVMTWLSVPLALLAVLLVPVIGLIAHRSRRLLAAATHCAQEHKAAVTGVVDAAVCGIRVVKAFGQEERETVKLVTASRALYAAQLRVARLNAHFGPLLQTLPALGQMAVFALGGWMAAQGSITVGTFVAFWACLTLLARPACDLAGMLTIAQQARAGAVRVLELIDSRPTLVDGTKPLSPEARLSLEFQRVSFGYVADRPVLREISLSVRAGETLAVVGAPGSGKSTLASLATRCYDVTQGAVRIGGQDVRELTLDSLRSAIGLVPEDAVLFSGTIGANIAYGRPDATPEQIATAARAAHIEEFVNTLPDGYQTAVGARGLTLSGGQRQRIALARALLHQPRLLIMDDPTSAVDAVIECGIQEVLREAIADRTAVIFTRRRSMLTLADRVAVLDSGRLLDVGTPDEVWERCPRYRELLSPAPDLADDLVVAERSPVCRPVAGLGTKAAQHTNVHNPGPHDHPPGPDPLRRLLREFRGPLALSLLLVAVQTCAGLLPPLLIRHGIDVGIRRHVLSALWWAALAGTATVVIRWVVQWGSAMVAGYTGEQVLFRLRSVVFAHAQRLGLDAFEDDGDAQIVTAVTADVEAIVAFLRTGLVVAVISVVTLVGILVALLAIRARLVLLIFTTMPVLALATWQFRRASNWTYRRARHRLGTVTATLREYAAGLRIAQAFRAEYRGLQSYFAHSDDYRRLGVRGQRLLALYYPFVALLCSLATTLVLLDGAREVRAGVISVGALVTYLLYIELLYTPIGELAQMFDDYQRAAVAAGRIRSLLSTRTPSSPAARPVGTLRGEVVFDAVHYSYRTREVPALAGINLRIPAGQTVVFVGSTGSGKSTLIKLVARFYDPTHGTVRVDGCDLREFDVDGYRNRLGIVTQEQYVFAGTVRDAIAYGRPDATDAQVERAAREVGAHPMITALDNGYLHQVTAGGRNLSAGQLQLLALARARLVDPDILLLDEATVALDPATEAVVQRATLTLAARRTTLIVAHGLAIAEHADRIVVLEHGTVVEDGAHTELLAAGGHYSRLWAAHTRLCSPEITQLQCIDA

[4] = target: T1, Multidrug efflux ATP-binding/permease protein Rv0194 (Mycobacterium tuberculosis (strain ATCC 25618 / H37Rv)); assay: Inhibition of GFP-fused Mycobacterium tuberculosis H37Rv Rv0194 assessed as potentiation of ciprofloxacin-mediated antitubercular activity by measuring ciprofloxacin growth inhibition at 0.3 ug/ml (reference value: 19%)
Outline: (§1)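 The antitubercular drug at set concentrations was tested alone and combined with the test compound held at 0.3 µg/mL. The GFP-expressing H37Rv growth assay was used: 7H9 with 10% OADC, 0.05% Tween 80 and 0.2% glycerol, seven days of culture, fluorescence at 485/528 nm, triplicates.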

[5] = target: T1, Multidrug efflux ATP-binding/permease protein Rv0194 (Mycobacterium tuberculosis (strain ATCC 25618 / H37Rv)); assay: Inhibition of GFP-fused Mycobacterium tuberculosis H37Rv Rv0194 assessed as potentiation of clofazimine-mediated antitubercular activity by measuring clofazimine growth inhibition at 0.3 ug/ml (reference value: 39%); outline: as §1

Structure (SMILES) | Ratio [1] | inhibition of growth at 1 µg/mL [2] | fold change (FC) [3] | growth inhibition (GI) [4] | growth inhibition (GI) [5]
CCOC(=O)C1=CN(c2ccccc2)C=C(C(=O)OCC)C1c1cccc(OC)c1 | 1.1 | 61% |  |  | 
CCOC(=O)C1=CN(c2ccc(OC)cc2)C=C(C(=O)OCC)C1c1ccc(OC)c(OC)c1 | 5.2 | 60% |  |  | 
CCOC(=O)C1=CN(c2ccc(OC)cc2)C=C(C(=O)OCC)C1c1cccc(OC)c1 | 3.4 | 41% |  |  | 
CCOC(=O)C1=CN(c2ccc(OC)cc2)C=C(C(=O)OCC)C1c1ccc(OC)cc1 | 1.2 | 35% |  |  | 
CCOC(=O)C1=CN(c2ccccc2)C=C(C(=O)OCC)C1c1ccc(OC)cc1 |  | 25% |  |  | 
CCOC(=O)C1=CN(c2ccccc2)C=C(C(=O)OCC)C1c1ccc(OC)c(OC)c1 | 7.3 | 30% | 2.5 | 46% | 60%
CCOC(=O)C1=CN(c2ccc(OC)cc2)C=C(C(=O)OCC)C1c1ccccc1 | 3.9 | 60% |  |  | 
CCOC(=O)C1=CN(c2ccccc2)C=C(C(=O)OCC)C1c1ccccc1 | 4.3 | 57% |  |  | 
NNC(=O)c1ccncc1 [ISONIAZID] |  | 97% |  |  | 
